FLuc act counter: FLuc activators, initial screening, artefact control for FLuc-dependent activation tests, biochemical, ATPlite luminescence; Luciferin 4-monooxygenase (Photinus pyralis), P08659; ATPlite luciferase biochemical, 10 min; 0 = ATP-free wells, 1 = DMSO control; activation factor at 10 µM; 200,000 tested, under 10 active;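 active = luciferase activation factor, scaled between plate controls, of at least 2 with compound at 10 µM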
Target sequence (P08659 whole entry, looked up): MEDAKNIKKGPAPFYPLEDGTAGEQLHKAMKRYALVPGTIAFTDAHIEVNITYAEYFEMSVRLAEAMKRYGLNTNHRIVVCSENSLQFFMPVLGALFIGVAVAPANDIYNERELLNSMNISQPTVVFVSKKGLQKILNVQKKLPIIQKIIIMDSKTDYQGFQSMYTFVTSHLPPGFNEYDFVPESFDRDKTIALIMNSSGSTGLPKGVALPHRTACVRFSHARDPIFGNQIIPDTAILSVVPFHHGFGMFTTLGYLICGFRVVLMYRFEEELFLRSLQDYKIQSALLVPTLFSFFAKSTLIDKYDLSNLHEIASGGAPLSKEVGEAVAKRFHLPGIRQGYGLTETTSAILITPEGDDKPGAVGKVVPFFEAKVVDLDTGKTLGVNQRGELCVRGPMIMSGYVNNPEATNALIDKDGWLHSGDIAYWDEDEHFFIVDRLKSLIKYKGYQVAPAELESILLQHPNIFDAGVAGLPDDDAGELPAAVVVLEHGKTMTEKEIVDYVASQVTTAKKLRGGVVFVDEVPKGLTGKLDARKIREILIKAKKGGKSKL
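Assay system: Luciferase/luciferin detection reagent, cell-free biochemical luciferase assay / Also added: ATP substrate / Schedule: 10 min at ambient temperature / Measured by: luminescence measurement of luciferase light output / Benchmarks: low control with PBS replacing ATP, high control enzyme plus ATP without compound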
C8 TRAIL sens: viability loss with TRAIL in NB7+C8 cells, primary screen, TRAIL sensitizer project, cell-based, ATPlite luminescence; inhibition (viability loss, TRAIL sensitization), % at 10 µM; 1% of 360,000 active;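 active = compounds causing at least 50% loss of cell viability in the single-dose screen, relative to plate controls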
FLuc inhib CS: firefly luciferase enzyme inhibitors, primary screen, artefact control for luciferase-based inhibitor screens, biochemical, luminescence, ATPLite. Luciferin 4-monooxygenase (Photinus pyralis), P08659. 10 min. inhibition, % at 10 µM. 1.5% of 200,000 active. AID 1006, 2008;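 active = inhibition above about 50% when tested at 10 µM, limit read from the data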
PPC-1+TRAIL kill: compounds killing PPC-1 cancer cells with TRAIL present, primary screen, TRAIL potentiator project, ATPLite luminescence, uHTS; AID 1443, 2008; 0.41% of 220,000 active; cell killing (% activity), % at 4 µM or 5 µM; PPC-1 cells + TRAIL, ATPLite viability luminescence;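 active = cell killing above 50% in the first pass at 4 µM, then a duplicate retest at 5 µM averaging 50% or more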;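 also: plate controls were cells with TRAIL plus DMSO for no effect and medium-only wells lacking cells for full effect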
PPC1 cytotox: cytotoxicity in PPC-1 cells, confirmation, cytotoxicity control for TRAIL apoptosis potentiator project, cell-based, ATP content luminescence. shares compounds with PPC-1+TRAIL kill. PPC-1 viability, ATPlite luminescence, overnight. cytotoxicity, % at 5 µM. 50% of 1,200 active. AID 1447, 2008;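 active = reconfirmed compounds whose average cytotoxicity reaches 50% or more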;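 also: 0% = DMSO-treated cells and 100% = wells holding medium but no cells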
* hit, by the source's call; . = no result shown. Most compounds without a hit are left out; they make up all but 1.5% or so of the library.

SMILES	FLuc act counter	C8 TRAIL sens	FLuc inhib CS	PPC-1+TRAIL kill	PPC1 cytotox
Cc1ccc(C(=O)NCCc2cccs2)cc1	0.1	77.8*	88.6*	69.2*	66.8*
C=CCNCc1cccn1-c1sc2c(c1C#N)CCCC2	1	11.8	2.1	-3.1	7.7
COc1ccc(-c2cc(=O)c3cc(OC)ccc3o2)cc1	0.2	65.6*	78.5*	66.2*	68.2*
CCOC(=O)N1CCC(n2c(=S)[nH]c3ccccc3c2=O)CC1	1.1	-3.0	-7.6	-5.2	-18.0
COc1ccc(NC2=Nc3ccccc3N3C2=Nc2c(c(C)nn2-c2ccc(C)cc2)C3c2cccnc2)cc1 (centres undefined)	1	-6.7	-1.3	10.8	.
COc1ccc(-c2cn3cc(C)ccc3n2)cc1F	0.1	72.8*	93.4*	74.0*	74.4*
CCOC(=O)c1cnc2c(-c3ccccc3)cnn2c1N	0.3	66.0*	74.7*	52.5*	55.1*
O=C(Nc1ccccc1)Nc1ccc2ccccc2c1	.	9.5	.	-0.3	.
COc1ccc(CCn2cnc3c([nH]c4ccccc43)c2=O)cc1	.	26.4	.	-15.7	.
COc1ccccc1OCC(=O)Nc1ccc(N2CCCCC2)cc1	1	-0.1	-1.8	9.9	.
CC(C)(C)c1ccc(/C=N/NC(=O)c2ccccn2)cc1	0.1	75.8*	92.7*	63.6*	61.2*
Fc1ccccc1NC(=S)Nc1cccc2cnccc12	1.1	3.4	-5.6	-16.4	-27.0
Fc1ccc(CSc2nc3ncccc3[nH]2)cc1	0.6	11.7	44.8	31.4	.
O=C(CSc1nnc(-c2c[nH]c3ccccc23)o1)N(Cc1ccccc1)c1ccc(F)cc1	1	-12.8	1.0	15.4	.
O=C(Nc1nc2ccccc2c2nc3ccccc3n12)c1ccc(F)cc1	1	.	-4.6	6.0	.
Cc1ccc(-n2c(-c3ccccc3)c[n+]3c2CCc2ccccc2-3)c(C)c1	1.1	37.2	-8.8	25.1	22.6
Cc1ccc(NC(=O)C(=O)NCc2ccccn2)cc1	0.9	-4.8	6.0	0.9	.
CCOC(=O)c1ccc(NC(=O)c2nn(C)cc2Br)cc1	0.7	5.5	31.1	0.3	.
COC(=O)CCC(=O)OC1(C)C(=O)C=C2C=C(C3CC3)N(CCCOC(C)C)C=C2C1=O (centres undefined)	.	-11.4	.	6.8	.
O=C(NNC1CCN(Cc2ccccc2)CC1)c1ccccc1	.	-1.7	.	.	.
CCN(C(=O)CN1CCN(c2ccc(OC)cc2)CC1)c1c(N)n(Cc2ccccc2)c(=O)[nH]c1=O	1.1	6.4	-6.7	11.1	.
Cc1cccc(/C=N/Nc2nncc3ccccc23)c1	0.1	78.9*	94.2*	77.1*	77.0*
CCn1c(C)cc(C(=O)CN2C(=O)c3ccccc3S2(=O)=O)c1C	.	34.4	.	.	.
CCCCCCCn1c2c(c(=N)c3c1CCC3)CCCC2	1	40.2	-4.7	30.8	26.0
COc1ccc2nc(Cl)c(/C=N/Nc3ccccn3)cc2c1	0.2	66.8*	79.2*	66.5*	65.4*
SMILES	FLuc act counter	C8 TRAIL sens	FLuc inhib CS	PPC-1+TRAIL kill	PPC1 cytotox
Cc1ccc(C(=O)O/N=C(\N)c2ccccc2)c(Cl)c1	.	94.2*	.	81.2*	80.4*
COC(=O)C1C(=O)c2c([nH]c(C(=O)OCCOC(C)C)c2C)CC1C (centres undefined)	0.7	.	30.0	-9.4	-2.1
CC(C)(C)c1nc2scc(-c3ccc(Cl)cc3)c2c(=O)o1	1.1	12.9	-6.3	-4.7	-2.5
O=C(O)COc1ccc2oc3ccccc3c2c1	1.1	-5.5	-5.3	0.1	.
CCOC(=O)C1=C(C)N(C)C(C)=C(C(=O)OCC)C1c1ccccn1	1.1	3.6	-7.6	10.9	.
COc1ccccc1NC(=O)CSc1nnc(-c2ccc(C)cc2)o1	1	47.7	-1.1	43.0	53.3*
Cc1nc(-c2coc3cc(OCC(=O)O)ccc3c2=O)cs1	0.2	50.1*	77.6*	45.1	46.3
Fc1ccc(-c2cnn3c(-c4cccs4)ccnc23)cc1	0.2	67.7*	83.4*	59.4*	52.8*
O=C(Nc1cccc2ccccc12)C12CC3CC(C1)CC(n1cnc([N+](=O)[O-])n1)(C3)C2	1.1	7.1	-7.6	4.2	13.7

Compound activity as filed in PubChem.
